MrgX1 agonist: agonists of human MrgX1 receptor, primary screen, HEK293 cells, Fluo-4 calcium flux; Fluo-4 calcium fluorescence, agonist mode; hits give high values; B-score at 10 µM; actives 0.44% (n = 310,000);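 active = calcium response B-score plate-corrected fluorescence ratio at least 3 library SD, with starting fluorescence B-score inside 5 SD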
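Test system: HEK293 cells stably expressing human MrgX1 receptor; amount: 15,000 cells per well; doses: compound delivered in addition one of three; times: overnight plating before 1 h dye loading; detection: Fluo-4 NW calcium-flux fluorescence, kinetic read; read-out basis: B-scored fluorescence response ratio; controls: positive and negative controls per plate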
RGS4 block: RGS4 inhibitors, primary screen, cell-based, HEK293 M3R inducible RGS4, calcium flux. Fluo-4 calcium flux; hits give high values; triggered by carbachol at its EC20. B-score at 10 µM. actives 0.45% (n = 310,000);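 active = B-score, a plate-corrected calcium signal, over three deviations above library mean, with baseline fluorescence within five deviations of library mean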;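 note: RGS4 expression induced by doxycycline in cells with stable M3 receptor; B-score is computed from the integrated fluorescence ratio over baseline after carbachol; higher B-score means a larger calcium signal and so more RGS4 inhibition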
MrgX1 antag: antagonists of human MrgX1 receptor, primary screen, HEK293 cells, Fluo-4 calcium flux. B-score at 10 µM. Mas-related G-protein coupled receptor member X1 (Homo sapiens), Q96LB2. BAM8-22 antagonism; hits give low values. actives 1.3% (n = 310,000);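 active = calcium-response B-score plate-corrected more than 3 library SD below zero, starting fluorescence within 5 deviations, no agonist response on first addition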;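 note: peak minus trough fluorescence over baseline after final BAM8-22 challenge near maximal dose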
RGS4 act: RGS4 potentiators or activators, primary screen, cell-based, HEK293 M3R inducible RGS4, calcium flux | carbachol calcium flux Fluo4; hits give low values | B-score at 10 µM | actives 0.92% (n = 310,000);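 active = B-score of the integrated calcium signal more than 4 SD below the library mean, with starting fluorescence not abnormally high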;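 note: negative B-score means reduced calcium response which marks RGS4 activation or potentiation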
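Material: M3R-expressing HEK293 line, RGS4 induced by doxycycline | Schedule: Overnight RGS4 induction, 30 min dye load 37 °C, 20 min compound RT | Measured by: Fluo4 fluorescence kinetic imaging of calcium | Read-out: Integrated calcium ratio converted to B score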
MrgX1 PAM: positive allosteric modulators of MrgX1, primary screen, HEK293 cells, Fluo-4 calcium flux; B-score at 10 µM; actives 0.63% (n = 310,000); FDSS; hits give high values;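 active = plate-corrected calcium response at least 3 library SD above typical, normal starting fluorescence, not activating the receptor alone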;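 note: compound read alongside a low EC10 to EC30 dose of BAM8-22 agonist; peak minus trough fluorescence over baseline measured at the second addition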
KCC2 mod: KCC2 cotransporter modulators, thallium flux, primary screen, cell-based, HEK293 KCC2, FluoZin-2 fluorescence, MLSMR; KCC2 cells, thallium flux FluoZin-2 fluorescence; B-score of Tl+ flux slope (higher = more flux/activation; lower = inhibition) at 10 µM; actives 2.2% (n = 190,000); AID 1456, 2008;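 active = thallium flux slope and its plate-corrected score both differing from the plate sample mean at a set confidence after two filtering rounds, in either direction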;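 note: slope of fluorescence scaled to starting intensity during 10 to 20 s after thallium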
Target sequence (Q9H2X9 whole entry, looked up): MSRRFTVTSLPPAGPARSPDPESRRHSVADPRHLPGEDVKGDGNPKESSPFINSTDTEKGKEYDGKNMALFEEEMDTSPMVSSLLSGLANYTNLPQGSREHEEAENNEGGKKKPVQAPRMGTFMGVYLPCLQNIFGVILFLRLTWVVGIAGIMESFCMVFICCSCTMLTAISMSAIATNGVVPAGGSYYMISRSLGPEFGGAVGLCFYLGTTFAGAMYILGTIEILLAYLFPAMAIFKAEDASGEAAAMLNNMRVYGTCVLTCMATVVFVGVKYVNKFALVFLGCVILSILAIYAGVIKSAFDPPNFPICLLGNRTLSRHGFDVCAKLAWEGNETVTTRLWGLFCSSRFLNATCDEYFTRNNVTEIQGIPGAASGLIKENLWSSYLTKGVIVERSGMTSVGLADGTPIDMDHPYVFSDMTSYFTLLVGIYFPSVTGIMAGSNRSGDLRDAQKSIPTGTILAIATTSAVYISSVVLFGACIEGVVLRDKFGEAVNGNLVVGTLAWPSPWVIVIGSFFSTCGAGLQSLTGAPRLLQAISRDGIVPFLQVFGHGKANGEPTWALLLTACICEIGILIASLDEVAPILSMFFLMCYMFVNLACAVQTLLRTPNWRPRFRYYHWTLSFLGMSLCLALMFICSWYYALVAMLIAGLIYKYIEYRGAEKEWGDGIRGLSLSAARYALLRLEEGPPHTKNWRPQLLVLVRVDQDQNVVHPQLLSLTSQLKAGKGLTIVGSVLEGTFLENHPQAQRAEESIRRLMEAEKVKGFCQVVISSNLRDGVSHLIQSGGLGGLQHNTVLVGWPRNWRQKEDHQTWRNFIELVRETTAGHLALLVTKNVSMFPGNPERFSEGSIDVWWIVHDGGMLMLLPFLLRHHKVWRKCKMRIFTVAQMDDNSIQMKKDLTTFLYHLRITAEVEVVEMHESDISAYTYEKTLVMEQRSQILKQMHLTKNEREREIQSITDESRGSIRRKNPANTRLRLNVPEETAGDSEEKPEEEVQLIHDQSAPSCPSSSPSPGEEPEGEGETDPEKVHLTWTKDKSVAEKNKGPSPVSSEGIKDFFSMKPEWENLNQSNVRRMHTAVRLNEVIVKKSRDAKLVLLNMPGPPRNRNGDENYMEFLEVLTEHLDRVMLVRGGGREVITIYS
Large screens that a line does not name were inactive. Compounds with a hit are over-represented: about 4.7% of the library has one in this group of screens.

COc1ccc2ccccc2c1/C=N/NC(=O)c1nnn(-c2nonc2N)c1C(C)C	RGS4 act -7.1 (no result: KCC2 mod)
COc1cc(/C=C2/SC(=S)N(C)C2=O)ccc1OC(=O)c1ccco1	MrgX1 antag -5
COC(=O)c1ccc(NC(=O)Nc2ccc([N+](=O)[O-])cc2)cc1	MrgX1 antag -7.6 (no result: KCC2 mod)
O=C(O)c1ccccc1C(=O)NNc1ccc(Cl)cc1Cl	none
CN1/C(=C/c2cccc[n+]2C)Sc2ccccc21	RGS4 act -7.5 (no result: KCC2 mod)
CC(C)(C)C(=O)Nc1ccccc1N1CCN(c2ccc(F)cc2)CC1	none (no result: KCC2 mod)
COC(=O)c1ccccc1NC(=O)CCn1c(=O)oc2ccccc21	none (no result: KCC2 mod)
CCOc1ccccc1C(=O)NCC(=O)NCCCSc1ccccc1	none (no result: KCC2 mod)
O=C(O)c1ccccc1/C=N/Nc1nc(N2CCCCC2)nc(N2CCCCC2)n1	MrgX1 antag -6.6
O=C(Nc1cccc(Cl)c1Cl)C1CCN(C(=O)c2cccs2)CC1	none (no result: KCC2 mod)
Cc1ccc(/C([O-])=C(/C(=S)NCc2ccco2)[n+]2ccccc2)cc1	RGS4 block 4.69
CC(C)(C)c1ccc(C(=O)NC(=S)NNC(=O)c2cccs2)cc1	MrgX1 agonist 47, KCC2 mod 57
N#C/C(=C\c1ccc2c(c1)OCCO2)C(=O)Nc1nccs1	MrgX1 agonist 52 (no result: KCC2 mod)
O=C(O)C(c1ccccc1)N1CCCCC1 (centres undefined)	MrgX1 antag -4.7
CCN1CCN(CCNC(=O)c2ccc(/C=C3/Sc4ccccc4N(Cc4ccccc4C)C3=O)cc2)CC1	RGS4 act -8.42 (no result: MrgX1 agonist, MrgX1 antag, MrgX1 PAM)
CSc1ncccc1C(=O)NCC(c1cccs1)N1CCOCC1 (centres undefined)	none (no result: KCC2 mod)
COc1ccccc1-n1cc(CN2CCN(CC(C)C)C(CCO)C2)cn1 (centres undefined)	MrgX1 antag -5.8
Cc1cccc(C)c1-n1c(C)cc(/C=N\Nc2ccc([N+](=O)[O-])cn2)c1C	MrgX1 antag -5 (no result: KCC2 mod)
Cc1c(CCO)c(=O)[nH]n1S(=O)(=O)c1ccc([N+](=O)[O-])cc1	none (no result: KCC2 mod)
COC(=O)c1ccc(=O)n(-c2ccc(OC)cc2)c1	KCC2 mod 8.16
O=C(N/N=C/c1ccccn1)c1cc(Br)ccc1O	MrgX1 agonist 27 (no result: KCC2 mod)
COc1cc(/C=c2\s/c(=C(/C#N)C(=O)N3CCCC3)n(-c3ccccc3)c2=O)ccc1O	MrgX1 PAM 14.3
Cc1cccc(NC(=O)Cn2c(O)c(N=NC(=O)c3ccncc3)c3ccccc32)c1	none
COc1ccc(/C=N/NC(=O)CSc2ccccc2)cc1OC	none
CCCc1nnc(NC(=O)C(=O)NCCN(CC)CC)s1	RGS4 act -7.3 (no result: MrgX1 agonist, MrgX1 antag, MrgX1 PAM)
C=C1C(=O)C=C2CN(C(=O)c3ccccc3)[C@@](Cc3ccc(F)cc3)(C(=O)OC)[C@@H]12	MrgX1 agonist 47, RGS4 block 15
CCCCN1/C(=C/c2cccc[n+]2C)Sc2cc(NC(C)=O)ccc21	none (no result: KCC2 mod)
Cc1nc(-c2nc(-c3c(C(=O)NN)noc3C)cs2)cs1	MrgX1 antag -5.9
COc1ccc(OC)c(NC(=O)C2COc3ccccc3O2)c1 (centres undefined)	none
CC(C)Cc1nnc(NC(=O)CCC(=O)NC2CCCC2)s1	none (no result: KCC2 mod)
CCc1ccccc1N(C(=O)c1ccco1)C(C(=O)NC1CCCC1)c1cccnc1 (centres undefined)	none (no result: KCC2 mod)
CC(C)(C)c1cc(C(=O)NNC(=O)Nc2ccccc2)n(Cc2ccccc2)n1	MrgX1 antag -4.9
CC(=O)NC12CC3CC(C1)CC(C(=O)Oc1ccc(N(C)S(=O)(=O)c4cc(C)ccc4C)cc1)(C3)C2	none (no result: KCC2 mod)
CCOC(=O)c1c(N2C(=O)Nc3ccccc3N2O)sc2c1CCCCC2	MrgX1 agonist 35
CC(C)CN(C(=O)c1cc(=O)[nH]c2ccccc12)c1c(N)n(Cc2ccccc2)c(=O)[nH]c1=O	none (no result: KCC2 mod)
O=C(OCn1ncc(Br)c(Br)c1=O)c1c(F)cccc1F	RGS4 block 5.4 (no result: KCC2 mod)
O=C1CC(c2ccc(Cl)cc2)CC(O)=C1C=NCc1ccc(Cl)c(Cl)c1 (centres undefined)	RGS4 act -8
O=C(NNC(=S)Nc1ccccc1)c1cccc(Br)c1	KCC2 mod 3.3
CSc1ccc(/C=N/S(=O)(=O)c2ccccc2)cc1	none (no result: KCC2 mod)
Cc1cc(C)cc(OCCCCn2cncn2)c1	none (no result: KCC2 mod)
COc1cc(CNC(C)c2ccccc2)cc(Br)c1OCc1ccc(F)cc1 (centres undefined)	RGS4 act -8.48 (no result: KCC2 mod)
O=C(NC1CCCCC1)C1(S(=O)(=O)c2ccc(Cl)cc2)CC1	none (no result: KCC2 mod)
NC(=O)NC(=O)C(Nc1ccc(N2CCCCC2)cc1)c1ccccc1 (centres undefined)	RGS4 act -9.1 (no result: KCC2 mod)
CC(C)(Oc1ccc(Cl)cc1)C(=O)NC1CCN(Cc2ccccc2)CC1	RGS4 act -7 (no result: KCC2 mod)
CC(C)NC(=O)NC(=O)COC(=O)c1c2c(nc3ccccc13)CCC2	RGS4 act -7 (no result: KCC2 mod)
CCOC(=O)c1c(NS(=O)(=O)c2ccc(Br)cc2)sc2c1CCC2	KCC2 mod 118
